Compound activity: PubChem BioAssay, several laboratories
SR-BI DiI-HDL act: activators of SR-BI mediated DiI-HDL uptake, primary screen, ldlA[mSR-BI] CHO cells, DiI fluorescence | 320,000 compounds, 0.096% hits | activation, % at 12.5 µM | AID 504775, 2011 | 3 h; 100 = double the neutral-control signal;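 active = mean replicate activation of at least 60% and every replicate at or above 60%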;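 note: 0% = median plate neutral-control signal and 100% = twice that signal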
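system = CHO ldlA[mSR-BI] cells, LDL receptor-null, SR-BI overexpressing | medium = Ham's F12 with 0.5% BSA, HEPES 25 mM, pH 7.4 | probe or stimulus = DiI-HDL 10 µg/mL | compound dosing = single-point compound dose | incubation = compound exposure 3 h, 37 °C | technique = DiI fluorescence, bottom read | read-out = cell-associated DiI fluorescence as measure of HDL uptake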
SR-BI DiI inh: inhibitors of SR-BI mediated HDL lipid uptake, primary screen, ldlA[mSR-BI] cells, fluorescence, single point; Scavenger receptor class B member 1 (Mus musculus), Q61009; ldlA[mSR-BI] CHO cells, DiI-HDL uptake fluorescence, 3 h; inhibition, % at 12.5 µM; 320,000 compounds, 0.96% hits;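 active = mean replicate inhibition of at least 70% and a set share of replicates each scoring 70 or more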;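 note: 0% = median of neutral control wells and 100% = median of positive control wells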
FXN GAA850 act: FXN promoter activators, primary screen, cell-based, luciferase luminescence, HEK293 lucGAA850; AID 540364, 2011; 360,000 compounds, 0.56% hits; HEK293 lucGAA850 FXN promoter luciferase reporter, 24 h; percent of 10 µM SAHA response; activation, % at 6 µM;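 active = activation above the average of all compounds screened plus 3 SD, cutoff fixed separately per campaign, cut at about 7.5% in these data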;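 note: 0% = DMSO wells and 100% = 10 µM SAHA wells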
JMJD2C inh: inhibitors of GASC-1 histone demethylase, primary screen, biochemical, fluorescence, DELFIA europium; GST-JMJD2C(1-420) H3K9me3 demethylation; inhibition, % at 2.35 µM; AID 2099, 2009; 330,000 compounds, 0.069% hits; Lysine-specific demethylase 4C (Homo sapiens), Q9H3R0;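 active = more than half of a compound's replicate wells show inhibition beyond 50%, single wells judged on their own value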;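 note: signal counts dimethyl H3K9 product captured on neutravidin plate; 0% = median of DMSO wells and 100% = 0.3 times that DMSO median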
AHR act: AHR activators, primary screen, cell-based, luminescence, luciferase reporter, human; Aryl hydrocarbon receptor (Homo sapiens), P35869; AHR-responsive luciferase reporter cells; activation, % at 5 µM; 320,000 compounds, 2.5% hits; AID 2796, 2010; in the data active = activation above about 47%;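 note: 0% = vehicle wells and 100% = reference agonist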
AHR act cf: AHR activators, confirmation, cell-based, luminescence, luciferase reporter, human | shares compounds with AHR act | human cells, AHR-responsive luciferase reporter | activation, % at 9 µM | 2,300 compounds, 87% hits | AID 2845, 2010; in the data active = activation above about 49%;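 note: HepG2 hepatoma cells carrying a DRE-driven firefly luciferase reporter; 0% = vehicle wells and 100% = reference agonist wells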
PXR act counter: human PXR activators, counter-screen for AHR activator project, cell-based, luciferase luminescence | shares compounds with AHR act | cell-based PXR reporter | activation, % at 11.6 µM | 2,300 compounds, 88% hits | AID 434939, 2010; in the data active = activation above about 11%;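 note: human hepatoma DPX-2 cells expressing full-length human PXR; 0% = DMSO and 100% = reference agonist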
Target sequence (O75469 whole entry, looked up): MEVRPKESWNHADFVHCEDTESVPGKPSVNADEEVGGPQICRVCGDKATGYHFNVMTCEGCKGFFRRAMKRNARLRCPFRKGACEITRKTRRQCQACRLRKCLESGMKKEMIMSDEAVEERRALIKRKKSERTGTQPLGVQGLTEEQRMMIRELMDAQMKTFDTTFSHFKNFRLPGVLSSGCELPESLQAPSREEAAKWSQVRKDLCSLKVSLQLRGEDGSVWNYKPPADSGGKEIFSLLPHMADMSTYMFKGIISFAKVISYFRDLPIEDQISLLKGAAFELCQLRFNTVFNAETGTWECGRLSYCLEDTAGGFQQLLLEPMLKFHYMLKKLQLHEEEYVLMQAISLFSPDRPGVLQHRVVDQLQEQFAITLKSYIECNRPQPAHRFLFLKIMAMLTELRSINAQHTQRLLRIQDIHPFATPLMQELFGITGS
* marks the source's active call; other numbers are inactive results; . = not tested or not shown. A selection: hits, their analogues and other compounds. The true share with any hit is near 3.7%.

SMILES | SR-BI DiI-HDL act | SR-BI DiI inh | FXN GAA850 act | JMJD2C inh | AHR act | AHR act cf | PXR act counter
Cc1ccccc1OCC(=O)N/N=C/c1ccco1 | -10.8 | 10.8 | -1.2 | 29.9 | 0.6 | . | .
Cc1cccnc1NC(=S)Nc1ncccc1C | -5.5 | 5.5 | 5.7 | -3.0 | -0.6 | . | .
CCCCCOc1ccc(Cn2ccnc2)cc1[N+](=O)[O-] | 2.9 | -2.9 | 3.7 | -1.3 | 101.1* | 75.2* | 53.1*
Cc1cccc(NC(=O)c2ccc(C(=O)c3ccccc3)cc2)n1 | 18.5 | -18.5 | 0.6 | 4.1 | 4.8 | . | .
c1ccc(-c2nc3ccccc3c3nncn23)cc1 | 35.2 | -35.2 | 3.5 | 27.4 | 96.9* | 123.1* | 19.7*
Clc1ccc(-c2nc(/C=N/N3CCOCC3)c3ccccn23)cc1 | -61.5 | 61.5 | 1.7 | 51.3 | 89.8* | 77.9* | 25.3*
S=C(NCc1ccco1)Nc1ccc(Br)cn1 | 4.1 | -4.1 | 1.1 | -13.1 | 81.2* | 59.3* | 16.5*
C[C@H](NC(=O)[C@@H]1CSC2c3ccccc3C(=O)N21)C(=O)NCCc1ccc(F)cc1 (stereo not given in full) | 5.0 | -5.0 | 0.2 | 5.3 | 95.5* | 104.2* | 54.9*
O=C(O)C1CCCCC1C(=O)NCc1ccc(Cl)c(Cl)c1 (stereo not given) | 27.3 | -27.3 | 2.8 | 0.2 | 2.6 | . | .
COc1cccc(-c2c(-c3cc(OC)cc(OC)c3)n(C)c3ccc(-c4ccc5cc[nH]c5c4)cc23)c1 | -67.7 | 67.7 | 2.3 | . | 21.1 | . | .
Nc1ccccc1C#Cc1ccc2[nH]ccc2c1 | -34.6 | 34.6 | 3.6 | 0.1 | 93.9* | 119.6* | 24.1*
CC1Cc2ccccc2N1C(=S)NC(=O)C1(C)CC1(Cl)Cl (stereo not given) | 35.0 | -35.0 | 1.9 | -5.1 | 7.9 | . | .
CCCn1c(=O)c2c(nc3n2CCCN3Cc2ccccc2)n(C)c1=O | 11.7 | -11.7 | -2.5 | 5.4 | 2.9 | . | .
CCC(C(=O)NCC1CCCO1)N(Cc1ccc(F)cc1)C(=O)CNS(=O)(=O)c1ccccc1 (stereo not given) | 3.6 | -3.6 | -2.8 | -5.3 | -0.7 | . | .
CC(=O)/C(N=Nc1ccc2c(c1)OCO2)=C(\C)O | 1.9 | -1.9 | 3.7 | 6.3 | 112.3* | 94.7* | 9.0
COCCNc1nc(-c2ccccc2)nc2ccccc12 | -31.2 | 31.2 | 0.0 | 2.8 | 9.8 | . | .
CCCCNC(=O)[C@H](CSCc1ccccc1)N1Cc2ccccc2C1=O | -15.3 | 15.3 | 3.9 | 36.9 | 0.3 | . | .
CCNC(=S)/N=C(/Nc1ccccc1)Nc1nc(C)cc(C)n1 | . | . | 2.8 | -1.6 | 80.1* | 112.8* | 63.9*
CCCn1c(=O)[nH]c(=O)c2c(C(F)(F)F)cc(-c3ccc(C)cc3)nc21 | -18.3 | 18.3 | 0.6 | -2.8 | -1.5 | . | .
Cc1ccc(C(=O)Nc2ccc3c(c2)OCO3)cc1NC(=O)c1ccco1 | -5.8 | 5.8 | 1.1 | -6.1 | 122.0* | 86.1* | 33.3*
Cc1[nH]c2ccccc2c1/C=N/NC(=O)Nc1ccccc1 | -39.0 | 39.0 | 4.7 | 9.8 | 94.7* | 136.1* | 45.8*
CCc1ccc(-n2c(C)n[nH]c2=S)cc1 | 22.7 | -22.7 | 0.1 | 12.6 | 4.2 | . | .
NC(=S)NN=C1CSSC1 | . | . | -0.9 | . | . | . | .
COc1c2ccoc2c(OC[C@@H](O)C(C)(C)OC)c2oc(=O)ccc12 | -0.3 | 0.3 | -0.1 | 11.7 | 101.8* | 68.6* | 80.2*
Cc1ccc(C)c(NC(=O)c2nc(Cl)ccc2Cl)c1 | -24.8 | 24.8 | 2.0 | -15.9 | 81.4* | 105.9* | 112.2*
SMILES | SR-BI DiI-HDL act | SR-BI DiI inh | FXN GAA850 act | JMJD2C inh | AHR act | AHR act cf | PXR act counter
O=C(N/N=C/c1cccc(OCC(=O)N2CCCC2)c1)C(=O)Nc1ccccc1F | -31.2 | 31.2 | 1.8 | 18.5 | 9.5 | . | .
CSc1ncc(C(=O)Nc2ccc(Cl)cc2)c(C)n1 | -22.4 | 22.4 | 1.0 | -15.6 | 93.5* | 100.4* | .
Cc1nnc(-c2cnn(C)c2N)n1Cc1ccccc1 | 1.8 | -1.8 | 0.2 | 9.3 | 29.1 | . | .
O=C(N/N=C/c1cc(Br)cs1)c1c[nH]c2ccccc12 | -3.1 | 3.1 | -1.9 | 5.9 | 91.3* | 144.9* | 25.7*
COc1ccc(CN(C(=O)c2ccco2)c2ccc(C)c(C)c2)cc1 | 13.9 | -13.9 | 1.2 | -5.3 | 9.4 | . | .
C[N+]1=C(/C=C/Nc2ccccc2Cl)C(C)(C)c2ccccc21 | -17.3 | 17.3 | 0.8 | 26.7 | 1.9 | . | .
COc1ccc(C2C(=O)N(C3CCCCC3)CC(=O)N2Cc2ccco2)cc1 (stereo not given) | 16.9 | -16.9 | -0.8 | 3.4 | -0.6 | . | .
COc1ccc(NC(=O)c2cccc(S(=O)(=O)N3CCN(C)CC3)c2)c(OC)c1 | . | . | -0.1 | -2.0 | 1.4 | . | .
COc1ccc(/C=N\NC(=O)c2ccc([N+](=O)[O-])c(C)c2)cc1COc1ccccc1C(N)=O | -64.5 | 64.5 | -1.3 | -1.0 | 9.2 | . | .
O=C(NCC(c1cccs1)N1CCOCC1)c1ccc(Cl)c(S(=O)(=O)N2CCOCC2)c1 (stereo not given) | . | . | -0.7 | -2.6 | 3.1 | . | .
CCN(C(=O)COC(=O)c1ccc([N+](=O)[O-])o1)c1cccc2ccccc12 | 8.6 | -8.6 | -0.1 | 6.3 | -0.4 | . | .
CN(C(=O)c1nn(C)c2c1CSc1ccccc1-2)c1ccc(F)cc1 | 35.8 | -35.8 | -0.9 | -20.0 | 105.4* | 47.5* | 64.2*
CCCC(C)C(=O)Nc1nc(C)c(-c2csc(Nc3ccccc3OC)n2)s1 (stereo not given) | -84.4 | 84.4* | -1.5 | -1.0 | 124.3* | 71.9* | 61.8*
COc1ccc2sc(-c3ccc(SC)cc3)c(C#CCO)c2c1 | -64.8 | 64.8 | 0.8 | -11.1 | 85.2* | 90.2* | 33.9*
CC(=O)c1cccc(NC(=S)N2CCc3ccccc32)c1 | -32.0 | 32.0 | 3.4 | 44.2 | 85.8* | 106.9* | 60.5*
Cc1cc(O)ccc1-c1ccc2nncn2c1 | . | . | 1.0 | . | . | . | .
O=C(c1ccccc1NS(=O)(=O)c1cccc(C(F)(F)F)c1)N1CCc2ccccc21 | 25.2 | -25.2 | -0.4 | 1.2 | -0.1 | . | .
CN1CCN(C2=Nc3c(Cl)cc(Cl)c4cccc2c34)CC1 | -13.3 | 13.3 | 1.7 | 8.2 | 82.3* | 90.9* | 27.2*
Cc1snc(SCC(=O)c2ccc([N+](=O)[O-])cc2)c1C#N | -32.8 | 32.8 | 4.4 | . | . | . | .
Brc1ccccc1/C=N/Nc1ccc2ccccc2n1 | . | . | 4.2 | -1.6 | 93.7* | 131.1* | 14.5*
COC(=O)c1ccccc1NC(=O)c1ccnn1C | -1.5 | 1.5 | 2.3 | -1.8 | -0.3 | . | .
